ChEMBL document CHEMBL1138476 (J Med Chem, 2009)
≈ marks a conversion by molar mass, not a printed value.

Experiments:
[1] = Plasma concentration in dog at 1 mg/kg after intravenous infusion for 30 mins; assay type: ADME, organism-based, Canis lupus familiaris; design: dose 1 mg/kg, route intravenous
[2] = system: Canis familiaris; assay: Effect on respiratory function in spontaneously breathing mongrel dog assessed as change in intrapleural pressure at 5 mg/kg after intravenous infusion for 15 mins (RVb= 12.6+/-17.1 %); assay type: functional, Canis lupus familiaris
[3] = system: Canis familiaris; assay: Effect on respiratory function in spontaneously breathing mongrel dog assessed as change in intrapleural pressure at 5 mg/kg after intravenous infusion for 30 mins (RVb= -90.8+/-103 %); assay type: functional, Canis lupus familiaris
[4] = system: Canis familiaris; assay: Effect on respiratory function in spontaneously breathing mongrel dog assessed as change in peak expiratory flow at 5 mg/kg after intravenous infusion for 15 mins (RVb= -8.4+/-6.6 %); assay type: functional, Canis lupus familiaris
[5] = system: Rattus norvegicus; assay: Effect on acute renal function in rat assessed as change in urine urea level per 100 gm body weight at 30 mg/kg, po (RVb= 321+/-62 mg/dl); assay type: functional
[6] = system: Rattus norvegicus; assay: Effect on acute renal function in rat assessed as change in osmolality in urine per 100 gm body weight at 30 mg/kg, po (RVb= 325+/-1.9 mg/dl); assay type: functional
[7] = Plasma concentration in rat at 30 mg/kg, po after 1 hr; assay type: ADME, organism-based; design: dose 30 mg/kg, route oral
Outline: (§1)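 Rats (n = 9, renal function study) given 30 mg/kg po; plasma levels measured in a separate cohort dosed the same way, sampled at 1 and 5 h after dosing.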

[8] = Plasma concentration in rat at 30 mg/kg, po after 5 hrs; assay type: ADME, organism-based; design: dose 30 mg/kg, route oral; outline: as §1
[9] = system: Canis familiaris; assay: Effect on respiratory function in spontaneously breathing mongrel dog assessed as change in airway resistance at 5 mg/kg after intravenous infusion for 15 mins (RVb= 27.8+/-17.9 %); assay type: functional, Canis lupus familiaris
[10] = system: Canis familiaris; assay: Effect on respiratory function in spontaneously breathing mongrel dog assessed as change in mean arterial pressure at 5 mg/kg after intravenous infusion for 15 mins (RVb= 2.1+/-1.5 %); assay type: functional, Canis lupus familiaris, Artery
[11] = system: Canis familiaris; assay: Effect on respiratory function in spontaneously breathing mongrel dog assessed as change in mean arterial pressure at 5 mg/kg after intravenous infusion for 60 mins (RVb= 5.1+/-3.5 %); assay type: functional, Canis lupus familiaris, Artery
[12] = system: Canis familiaris; assay: Effect on respiratory function in spontaneously breathing mongrel dog assessed as change in heart rate at 5 mg/kg after intravenous infusion for 15 mins (RVb= -2.3+/-1.7 %); assay type: functional, Canis lupus familiaris
[13] = system: Rattus norvegicus; assay: Effect on acute renal function in rat assessed as change in urine chloride level per 100 gm body weight at 30 mg/kg, po (RVb= 95.3+/-11.6 mg/dl); assay type: functional
[14] = target: T1, Corticotropin-releasing factor receptor 1 (Rattus norvegicus, UniProt P35353); assay: Displacement of [125I]Tyro-rat/human CRF from CRF1 receptor in rat cortical membrane by gamma counting; assay type: cell membranes
T1 sequence (P35353 whole entry): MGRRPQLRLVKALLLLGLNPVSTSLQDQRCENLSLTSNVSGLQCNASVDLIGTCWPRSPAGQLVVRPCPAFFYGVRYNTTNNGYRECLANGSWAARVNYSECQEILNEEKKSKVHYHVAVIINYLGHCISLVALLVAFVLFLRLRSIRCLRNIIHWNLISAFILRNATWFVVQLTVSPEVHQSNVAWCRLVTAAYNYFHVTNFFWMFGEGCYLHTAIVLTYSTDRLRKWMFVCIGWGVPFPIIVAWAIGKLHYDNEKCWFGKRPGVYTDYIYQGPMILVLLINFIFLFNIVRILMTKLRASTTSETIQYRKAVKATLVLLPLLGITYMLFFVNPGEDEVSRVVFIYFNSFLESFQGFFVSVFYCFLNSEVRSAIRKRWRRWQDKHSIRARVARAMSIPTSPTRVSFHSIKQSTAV
Outline: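 Binding to CRF receptors in rat cortical homogenate.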

[15] = target: T2, Substance-K receptor (Homo sapiens, UniProt P21452); assay: Binding affinity to human neurokinin 2 receptor
T2 sequence (P21452 whole entry): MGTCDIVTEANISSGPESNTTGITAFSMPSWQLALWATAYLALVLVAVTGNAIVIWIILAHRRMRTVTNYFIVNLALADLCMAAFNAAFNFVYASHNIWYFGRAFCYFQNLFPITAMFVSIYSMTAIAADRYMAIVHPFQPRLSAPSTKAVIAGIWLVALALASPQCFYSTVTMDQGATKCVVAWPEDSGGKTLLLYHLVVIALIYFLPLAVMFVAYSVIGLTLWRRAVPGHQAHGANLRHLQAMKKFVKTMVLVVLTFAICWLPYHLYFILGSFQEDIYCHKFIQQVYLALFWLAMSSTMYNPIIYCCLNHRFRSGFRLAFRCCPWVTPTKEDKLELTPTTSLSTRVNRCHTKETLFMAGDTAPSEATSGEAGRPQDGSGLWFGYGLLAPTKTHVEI
Outline: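 Human neurokinin 2 receptor binding, contracted out as part of a broad screen.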

[16] = Solubility in 0.01 N HCl at pH 2.5; assay type: physicochemical
[17] = Solubility in acetone; assay type: physicochemical
[18] = system: Rattus norvegicus; assay: Anxiolytic activity in rat assessed as decrease in latency to exit dark chamber at 3 mg/kg, po by defensive withdrawal test relative to untreated control; assay type: functional; design: scale not given: the % may be the effect or the level left
Outline: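 Rat defensive withdrawal: latency to leave the dark chamber and explore the open field, maximum 900 s. Dosed orally in 0.25% Methocel 60 min before testing; n = 8 per dose, mean ± SEM. Analysed by Kruskal–Wallis followed by Mann–Whitney U against vehicle.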

[19] = system: Rattus norvegicus; assay: Toxicity in rat assessed as total distance traveled at 10 mg/kg, po after 1 hr by spontaneous locomotor test; assay type: functional
Outline: (§2)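 Rat spontaneous locomotor activity test with oral dosing in 0.25% Methocel 1 h before testing, at doses up to 100 mg/kg. Values are mean ± SEM, with N rats per group, compared with the vehicle (zero-dose) group.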

[20] = system: Rattus norvegicus; assay: Toxicity in rat assessed as total distance traveled at 100 mg/kg, po after 1 hr by spontaneous locomotor test; assay type: organism-based; design: dose 100 mg/kg, route oral; conditions: in vivo; outline: as §2
[21] = system: Rattus norvegicus; assay: Toxicity in rat assessed as time spent on rotarod at 1 mg/kg, po after 1 hr by rotarod test; assay type: organism-based; design: dose 1 mg/kg, route oral; conditions: in vivo
Outline: (§3)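 Rats (N = 8 per dose) dosed po in 0.25% Methocel 1 h before rotorod testing. Time on rotorod in s, given as mean ± SEM against a vehicle (zero dose) group.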

[22] = system: Rattus norvegicus; assay: Toxicity in rat assessed as time spent on rotarod at 10 mg/kg, po after 1 hr by rotarod test; assay type: organism-based; design: dose 10 mg/kg, route oral; conditions: in vivo
Outline: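 Rats, n = 8 per dose, dosed po in 0.25% Methocel 1 h before testing, at 0, 1.0, 3.0, 10, 30 and 100 mg/kg. Read-out is time on rotorod (s), mean ± SEM, compared with the vehicle (zero-dose) group.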

[23] = system: Rattus norvegicus; assay: Toxicity in rat assessed as time spent on rotarod at 100 mg/kg, po after 1 hr by rotarod test; assay type: organism-based; design: dose 100 mg/kg, route oral; conditions: in vivo; outline: as §3
[24] = AUC (0 to infinity) in chimpanzee at 0.5 mg/kg, iv; assay type: ADME, organism-based, Pan troglodytes; design: time infinity, dose 0.5 mg/kg, route intravenous; conditions: plasma
Outline: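 Chimpanzee PK. Oral: 1 mg/kg in two alert animals, given as a 1 mg/mL suspension in 50–50 (v/v) 0.5% methylcellulose/Tang orange juice with 1% Tween-80. IV: 0.5 mg/kg in one animal in 10% DMAC, 70% propylene glycol and deionized water, infused over 10 min (0.2 mL/kg). EDTA blood was taken predose and at 2–96 h; iv sampling added 6, 15 and 30 min.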

SMILES: CC[C@@H](C)Nc1nc(C)nc2c(-c3ccc(OC)nc3C)c(C)nn12 [PEXACERFONT]
- concentration at 0.5 h [1]: 0.473 µM
- Activity [2]: 6.5%
- Activity [3]: 8.6%
- Activity [4]: -0.1%
- Activity [5]: 166 mg/dL
- Activity [6]: 240 milliosmole
- concentration at 1 h [7]: 3.99 µM
- concentration at 5 h [8]: 4.95 µM
- Activity [9]: 9%
- Activity [10]: 1.2%
- Activity [11]: 4%
- Activity [12]: -2.9%
- Activity [13]: 80 mmol/L
- IC50 [14]: 6.1 nM
- IC50 [15]: 4900 nM
- solubility [16]: 16.3 mg/mL (≈ 47.9 mM)
- solubility [17]: 460 mg/mL (≈ 1350 mM)
- Activity [18]: 44%
- Activity [19]: 3695 cm
- Activity [20]: 4041 cm
- Time [21]: 133 s
- Time [22]: 158 s
- Time [23]: 121 s
- AUC(0-inf) [24]: 11.9 µM·h
